Results as given in ChEMBL document CHEMBL1154375, “Novel dehydroepiandrosterone derivatives with antiapoptotic, neuroprotective activity” (J Med Chem, 2009).
The source made the active and inactive calls. No cut-off for these calls is given here.

What was measured:
PC-12 [1] = assay: Neuroprotective activity in rat PC12 cells assessed as inhibition of serum deprivation-induced apoptosis at 100 nM after 24 hrs by APO Percentage apoptosis assay; type: functional, cell-based
Procedure, shortened: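 PC12 cells cultured 24 h in serum-free medium with BSA and 10 nM haloperidol plus 100 nM steroid. Apoptotic cells stained with APOPercentage dye, dye released and read at 550 nm (reference 620 nm); expressed relative to serum-free control; at least four experiments in triplicate.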

[2] = target: T1, Estrogen receptor (Homo sapiens) (UniProt P03372); assay: Agonist activity at estrogen receptor in human Ishikawa cells assessed as induction of ERE-dependent alkaline phosphatase level at 1 uM relative to estradiol; type: functional, cell-based
T1 sequence (whole entry): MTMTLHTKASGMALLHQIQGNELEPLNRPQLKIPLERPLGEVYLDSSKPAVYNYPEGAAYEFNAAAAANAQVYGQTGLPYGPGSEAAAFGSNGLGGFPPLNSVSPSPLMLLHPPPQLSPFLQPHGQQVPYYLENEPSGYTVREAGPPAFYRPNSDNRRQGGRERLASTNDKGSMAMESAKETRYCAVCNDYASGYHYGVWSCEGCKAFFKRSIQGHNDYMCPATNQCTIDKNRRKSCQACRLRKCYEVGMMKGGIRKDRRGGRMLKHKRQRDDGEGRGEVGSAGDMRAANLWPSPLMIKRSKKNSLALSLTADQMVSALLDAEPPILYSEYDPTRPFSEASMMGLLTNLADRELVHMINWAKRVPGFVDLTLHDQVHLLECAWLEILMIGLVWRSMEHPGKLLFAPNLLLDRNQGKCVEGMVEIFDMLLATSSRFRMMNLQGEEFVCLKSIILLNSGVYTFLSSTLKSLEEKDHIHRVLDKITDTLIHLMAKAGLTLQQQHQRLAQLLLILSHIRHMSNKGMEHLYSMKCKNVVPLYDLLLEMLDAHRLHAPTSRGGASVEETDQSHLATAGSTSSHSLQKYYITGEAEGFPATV

[3] = target: T1, Estrogen receptor (Homo sapiens); assay: Antagonist activity at estrogen receptor in human Ishikawa cells assessed as inhibition of ERE-dependent alkaline phosphatase levels at 1 uM relative to ICI-182780; type: functional, cell-based; parameters: scale not given: the % may be the effect or the level left
[4] = target: Estrogen receptor beta (Homo sapiens) (UniProt Q92731); assay: Antagonist activity at ERbeta in HEK293 cells assessed as inhibition of ERE-dependent luciferase expression at 1 uM relative to ICI-182780; type: functional, cell-based; parameters: scale not given: the % may be the effect or the level left
Estrogen receptor beta (Homo sapiens), sequence (Q92731 whole entry): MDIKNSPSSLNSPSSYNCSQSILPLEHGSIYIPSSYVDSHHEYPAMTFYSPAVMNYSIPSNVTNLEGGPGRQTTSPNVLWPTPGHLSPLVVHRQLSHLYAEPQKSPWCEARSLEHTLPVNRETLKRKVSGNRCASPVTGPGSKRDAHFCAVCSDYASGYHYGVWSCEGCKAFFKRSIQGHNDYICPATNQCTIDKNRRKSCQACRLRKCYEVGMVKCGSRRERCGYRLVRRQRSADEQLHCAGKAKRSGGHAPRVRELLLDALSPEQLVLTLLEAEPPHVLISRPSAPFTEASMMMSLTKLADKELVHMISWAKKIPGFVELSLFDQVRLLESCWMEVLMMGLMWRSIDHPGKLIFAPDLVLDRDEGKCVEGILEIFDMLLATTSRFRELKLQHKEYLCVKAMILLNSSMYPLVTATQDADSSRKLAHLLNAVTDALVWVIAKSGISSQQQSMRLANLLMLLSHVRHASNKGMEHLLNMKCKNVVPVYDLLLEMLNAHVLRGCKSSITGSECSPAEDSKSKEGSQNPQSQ

[5] = target: T1, Estrogen receptor (Homo sapiens); assay: Antagonist activity at ERalpha in human MCF7:D5L cells assessed as inhibition of ERE-dependent luciferase expression at 1 uM relative to ICI-182780; type: functional, cell-based
[6] = Displacement of [3H]DHEA from DHEA-binding site in rat PC12 cell membranes by […] counting; parameters: species or system Membrane; settings: pc-12
PC-12 [7] = assay: Cytotoxicity against rat PC12 cells at 0.1 to 10 uM after 24 to 72 hrs by MTT assay; type: cell-based; settings: pc-12, 10 µM
Procedure, shortened: (§1)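 Seeded at 2×10^4 cells/mL in serum-containing medium (PC12: RPMI 1640, 10% horse serum, 5% FBS; HEK293 and HT22: DMEM, 10% FBS) for 24 h, then 0.1, 1 or 10 μM compound for 24, 48 or 72 h. MTT 5 mg/mL, 4 h, 37 °C; DMSO-dissolved formazan read at 570 nm; % of untreated control; three replicates, three experiments.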

PC-12 [8] = assay: Neuroprotective activity against serum deprivation-induced apoptosis in rat PC12 cells assessed as increase in antiapoptotic protein Bcl2 levels at 10 nM after 12 hrs by Western blot; type: functional, cell-based
Procedure, shortened: (§2)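 PC12 cells cultured 12 h in serum-free medium (0.1% BSA, 10 nM haloperidol) with 10 nM steroid; total protein extracts Western blotted for Bcl-2 or Bcl-xL, band intensity by densitometry normalized to actin; % of control; three independent experiments.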

PC-12 [9] = assay: Neuroprotective activity in rat PC12 cells assessed as inhibition of serum deprivation-induced apoptosis after 24 hrs by APO Percentage apoptosis assay; type: functional, cell-based; settings: PC-12, 24 h
HEK293 = assay: Cytotoxicity against HEK293 cells at 0.1 to 10 uM after 24 to 72 hrs by MTT assay; type: cell-based; settings: human, hek293, 10 µM; procedure, shortened: as §1
[10] = Cytotoxicity against mouse HT22 cells at 0.1 to 10 uM after 24 to 72 hrs by MTT assay; type: cell-based; settings: ht-22, 10 µM; procedure, shortened: as §1
PC-12 [11] = assay: Neuroprotective activity against serum deprivation-induced apoptosis in rat PC12 cells assessed as increase in antiapoptotic protein Bcl-XL levels at 10 nM after 12 hrs by Western blot; type: functional, cell-based; procedure, shortened: as §2
[12] = target: Estrogen receptor beta (Homo sapiens) (UniProt Q92731); assay: Agonist activity at ERbeta in HEK293 cells assessed as induction of ERE-dependent luciferase expression at 1 uM relative to estradiol; type: functional, cell-based
PC-12 [13] = assay: Induction of dopamine release in rat PC12 cells at 10 nM after 10 mins by radioimmunoassay relative to control; type: functional
Procedure, shortened: (§3)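 PC12 cells at 10^6/well on poly(L-lysine) exposed to 10 nM steroid in serum-free medium for 5–30 min or 3–48 h; 1 mL supernatant acidified with 0.1 M HCl; dopamine measured by 125I radioimmunoassay after COMT conversion to 3-methoxytyramine and acylation. Expressed as % of untreated cells; four independent experiments.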

PC-12 [14] = assay: Neuroprotective activity in rat PC12 cells assessed as inhibition of serum deprivation-induced apoptosis after 24 hrs by FACS flow cytometry; type: functional, cell-based
Procedure, shortened: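 PC12 cells (10^6/well) 24 h in serum-free medium with BSA plus 100 nM steroid; stained with 2 μg/mL annexin V-FITC (10 min, dark, HEPES/CaCl2 buffer pH 7.4) and propidium iodide, analysed by flow cytometry within 20 min, 10000 cells per treatment; at least four experiments in triplicate.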

Ishikawa = assay: Induction of human Ishikawa cells growth containing endogenous ERalpha receptor at 1 uM by MTT assay relative to estradiol; type: functional, cell-based
Procedure, shortened: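 Endometrial cells at 8000/well in phenol red-free MEM, 1 μg/mL insulin, 5% charcoal-stripped FBS; compound added 24 h after plating, 96 h exposure; MTT at 550 nm.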

[15] = target: T1, Estrogen receptor (Homo sapiens); assay: Agonist activity at ERalpha in human MCF7:D5L cells assessed as induction of ERE-dependent luciferase expression at 1 uM relative to estradiol; type: functional, cell-based
PC-12 [16] = assay: Induction of tyrosine hydroxylase mRNA expression in rat PC12 cells at 10 nM after 6 hrs mins by RT-PCR; type: functional, cell-based
Procedure, shortened: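 PC12 cells incubated 6 h with 10 nM steroid; TH mRNA measured by RT-PCR, 33 cycles, 368 bp product on 2% agarose gel, normalized to GAPDH mRNA.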

PC-12 [17] = assay: Induction of dopamine release in rat PC12 cells at 10 nM after 24 hrs mins by radioimmunoassay; type: functional, cell-based; procedure, shortened: as §3
LNCaP = assay: Induction of human LNCAP cells growth containing endogenous […] receptor at 1 uM by MTT assay relative to estradiol; type: functional, cell-based
Procedure, shortened: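 Prostate cells at 5000/well on polylysine-coated wells in phenol red-free RPMI with 10% charcoal-stripped FBS; after 72 h, 96 h exposure; MTT at 550 nm.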

MCF7 = assay: Induction of human MCF7 cells growth containing endogenous ERalpha receptor at 1 uM by MTT assay relative to estradiol; type: functional
Procedure, shortened: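 Breast cancer cells at 8000/well in phenol red-free MEM, 1 μg/mL insulin, 5% charcoal-stripped FBS; after 72 h, 96 h exposure; MTT formazan at 550 nm.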

For `C[C@]12CC[C@@](O)(CN=[N+]=[N-])CC1=CC[C@@H]1[C@@H]2CC[C@]2(C)C(=O)CC[C@@H]12`, the inhibition (PC-12 [1]) was “inactive”.

In the case of `C[C@]1(O)CC[C@@]2(C)C(=CC[C@@H]3[C@@H]2CC[C@]2(C)C(=O)CC[C@@H]32)C1`, the inhibition (PC-12 [1]) is reported as “inactive”.

For `C[C@]12CC[C@H](O)CC1=CC[C@@H]1[C@@H]2CC[C@@]2(C)[C@H]1CC[C@@]21CO1`, the Activity [2] was 22%, the Activity [3] was “inactive” and the Activity [4] was “inactive”. For the same molecule, the Activity [5] was “inactive”, the IC50 [6] was 0.04 nM and the Activity (PC-12 [7]) was “Non-toxic”. For the same molecule, the Activity (PC-12 [8]) was “Active”, the IC50 (PC-12 [9]) was 0.19 nM and the Activity (HEK293) was “Non-toxic”. The Activity [10] was “Non-toxic”, the Activity (PC-12 [11]) was “Active” and the Activity [12] was “inactive”. For the same molecule, the “fold change (FC)” value (PC-12 [13]) was 2, the Activity (PC-12 [14]) was “Active” and the Activity (Ishikawa) was “inactive”. For the same molecule, the Activity [15] was 29%, the Activity (PC-12 [16]) was “Active” and the Activity (PC-12 [17]) was “Active”. For the same molecule, the Activity (LNCaP) was “inactive” and the Activity (MCF7) was 33%.

In the case of `C[C@@]1(O)CC[C@@]2(C)C(=CC[C@@H]3[C@@H]2CC[C@]2(C)C(=O)CC[C@@H]32)C1`, the inhibition (PC-12 [1]) is reported as “inactive”.

In the case of `CO[C@H]1CC[C@H]2[C@@H]3CC=C4C[C@@H](O)CC[C@]4(C)[C@H]3CC[C@]12C`, the inhibition (PC-12 [1]) is reported as “inactive”.

Molecule `C[C@]12CC[C@H](O)CC1=CC[C@@H]1[C@@H]2CC[C@]2(C)C(=O)CC[C@@H]12` [PRASTERONE] has an IC50 [6] of 1.65 nM and an IC50 (PC-12 [9]) of 0.29 nM.

In the case of `C[C@]12CC[C@H](O)CC1=CC[C@@H]1[C@@H]2CC[C@@]2(C)[C@H]1CC[C@]21O[C@H]1CO`, the Activity [2] is reported as “inactive”, the Activity [3] is reported as “inactive” and the Activity [4] is reported as “inactive”. For the same molecule, the Activity [5] was “inactive”, the IC50 [6] was 0.11 nM and the Activity (PC-12 [7]) was “Non-toxic”. For the same molecule, the Activity (PC-12 [8]) was “Active”, the IC50 (PC-12 [9]) was 99 nM and the Activity (HEK293) was “Non-toxic”. The Activity [10] was “Non-toxic”, the Activity (PC-12 [11]) was “Active” and the Activity [12] was “inactive”. For the same molecule, the Activity (PC-12 [14]) was “Active”, the Activity (Ishikawa) was “inactive” and the Activity [15] was “inactive”. For the same molecule, the Activity (LNCaP) was “inactive” and the Activity (MCF7) was “inactive”.

For `COC[C@]1(O)CC[C@@]2(C)C(=CC[C@@H]3[C@@H]2CC[C@]2(C)C(=O)CC[C@@H]32)C1`, the inhibition (PC-12 [1]) was “inactive”.

For `C[C@]12CC[C@H](O)CC1=CC[C@@H]1[C@@H]2CC[C@@]2(C)[C@H]1CC[C@]21O[C@@H]1CO`, the Activity [2] was “inactive”, the Activity [3] was 24% and the Activity [4] was 31%. The Activity [5] was “inactive”, the IC50 [6] was 18.6 nM and the Activity (PC-12 [7]) was “Non-toxic”. The Activity (PC-12 [8]) was “Active”, the IC50 (PC-12 [9]) was 6.4 nM and the Activity (HEK293) was “Non-toxic”. The Activity [10] was “Non-toxic”, the Activity (PC-12 [11]) was “Active” and the Activity [12] was “inactive”. The “fold change (FC)” value (PC-12 [13]) was 2, the Activity (PC-12 [14]) was “Active” and the Activity (Ishikawa) was “inactive”. For the same molecule, the Activity [15] was “inactive”, the Activity (PC-12 [16]) was “Active” and the Activity (PC-12 [17]) was “Active”. For the same molecule, the Activity (LNCaP) was “inactive” and the Activity (MCF7) was “inactive”.

For `CCCC[C@@]1(O)CC[C@@]2(C)C(=CC[C@@H]3[C@@H]2CC[C@]2(C)C(=O)CC[C@@H]32)C1`, the inhibition (PC-12 [1]) was “inactive”.

With `C[C@]12CC[C@@](O)(CC#N)CC1=CC[C@@H]1[C@@H]2CC[C@]2(C)C(=O)CC[C@@H]12` the inhibition (PC-12 [1]) was “inactive”.
